Arbovirus inh: antivirals against arbovirus infection. arbovirus infection cell-based antiviral screen. inhibition, % at 10 µM. actives 0.37% (n = 200,000); in the data active = inhibition above about 30%
HKDC1 inh: inhibitors of human hexokinase HKDC1. recombinant HKDC1, G6PDH/diaphorase resazurin coupled fluorescence. inhibition, % at 20 µM. actives 0.16% (n = 340,000);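 active = inhibition above about 35% when tested at 20 µM, limit read from the data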;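 note: plate controls were DMSO wells with enzyme for no effect and DMSO wells lacking enzyme for full effect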
Target sequence (Q2TB90 whole entry, looked up): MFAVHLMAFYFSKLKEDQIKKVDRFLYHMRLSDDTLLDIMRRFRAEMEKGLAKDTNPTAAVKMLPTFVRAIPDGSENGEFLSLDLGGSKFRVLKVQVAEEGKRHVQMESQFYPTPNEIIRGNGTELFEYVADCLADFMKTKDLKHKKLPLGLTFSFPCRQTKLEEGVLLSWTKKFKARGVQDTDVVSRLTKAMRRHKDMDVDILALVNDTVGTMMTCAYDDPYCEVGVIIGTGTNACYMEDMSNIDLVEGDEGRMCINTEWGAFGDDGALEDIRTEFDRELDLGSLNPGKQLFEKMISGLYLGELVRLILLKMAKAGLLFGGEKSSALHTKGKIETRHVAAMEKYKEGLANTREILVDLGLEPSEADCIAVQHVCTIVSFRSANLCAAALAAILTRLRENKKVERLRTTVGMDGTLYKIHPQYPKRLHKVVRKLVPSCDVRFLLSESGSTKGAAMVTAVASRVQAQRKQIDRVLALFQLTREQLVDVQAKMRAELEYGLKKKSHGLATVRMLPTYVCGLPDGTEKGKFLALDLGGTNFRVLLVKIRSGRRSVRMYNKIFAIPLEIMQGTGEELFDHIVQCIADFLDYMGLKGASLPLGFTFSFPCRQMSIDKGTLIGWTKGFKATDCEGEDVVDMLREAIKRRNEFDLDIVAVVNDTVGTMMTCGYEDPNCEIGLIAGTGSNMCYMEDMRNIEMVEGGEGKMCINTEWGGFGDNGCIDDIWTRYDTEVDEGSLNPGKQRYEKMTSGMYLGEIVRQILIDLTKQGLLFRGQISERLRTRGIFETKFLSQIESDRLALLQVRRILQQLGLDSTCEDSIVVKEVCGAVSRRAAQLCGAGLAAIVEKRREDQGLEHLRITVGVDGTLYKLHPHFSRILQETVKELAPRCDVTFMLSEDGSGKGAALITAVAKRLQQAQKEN
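Test system: Recombinant HKDC1 (HK5) hexokinase enzyme, produced in-house | Input: HKDC1 at 5 µg/mL | Buffer or medium: Tris pH 8.0 buffer with MgCl2, Tween-20, BSA, BME | Schedule: 90 min reaction incubation at room temperature, dark | Technique: Resazurin-to-resorufin fluorescence via G6PDH and diaphorase coupling, 525/613 nm | Controls: DMSO wells with and without enzyme mix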
Diaphorase inh: counter-screen for diaphorase-based assays: diaphorase inhibitors and chemical oxidizers; diaphorase resazurin-to-resorufin fluorescence, NADH, 16 min; bacterial (C. kluyveri) enzyme, not human; actives 0.69% (n = 190,000); inhibition, % at 20 µM;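 active = primary screen inhibition at 20 µM above a set limit, cut at about 50% in these data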;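 note: plate controls were DMSO with full reaction for no effect and wells lacking NADH for full effect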
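Test system: diaphorase enzyme from Clostridium kluyveri; amount: diaphorase at 0.14 U/mL in enzyme working solution; detection: fluorescence of resorufin formed from resazurin, Ex 544/Em 590 nm; times: reaction incubation of 16 min at room temperature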
Diaph act CS: activates diaphorase or chemically reduces, flagging diaphorase assay artifacts; activation factor at 20 µM; actives 0.005% (n = 190,000); Diaphorase/resazurin coupled assay, resorufin fluorescence, 16 min; stronger effect = higher value; 1 = vehicle wells, 0 = NADH-free wells;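 active = diaphorase activity raised at least twofold by the compound at 20 µM; inactive = activation factor below 2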
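Assay system: Purified diaphorase enzyme from Clostridium kluyveri | Amount: Enzyme 0.07 U/mL final | Dosing: Compound 20 µM once, DMSO 1% | Timing: 16 min reaction at room temperature | Detection: Fluorescence, excitation 544 nm and emission 590 nm | Evaluation: Higher resorufin formation from activation or reduction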
G6PDH CS: L. mesenteroides G6PDH inhibition counter-screen; Purified L. mesenteroides G6PDH, diaphorase/resazurin coupled fluorescence, 45 min; inhibition, % at 5 µM; actives 0.12% (n = 200,000); AID 1020; in the data active = inhibition above about 50%
* = called active by the depositor; . = no result shown. Rows were chosen to be rich in hits. Some 0.74% of all compounds tested hit in one or more screens of this group.

SMILES	Arbovirus inh	HKDC1 inh	Diaphorase inh	Diaph act CS	G6PDH CS
CCN(Cc1ccncc1)Cc1c(O)ccc2cc(Br)ccc12	30.9*	1.4	33.4	0.7	6.6
O=c1[nH]n2c(=O)c3c([nH]c2c1N=Nc1cccc(Cl)c1)CCCC3	39.6*	15.8	33.2	0.7	1.8
COc1ccc(S(=O)(=O)N2CCN(c3ccc4nnc(-c5ccccc5)n4n3)CC2)cc1	14.3	14.1	52.8*	0.5	6.0
COc1cc(/C=C2\SC(=O)N(Cc3ccc(Cl)cc3)C2=O)cc([N+](=O)[O-])c1O	10.4	17.4	87.0*	0.1	16.3
CCOc1ccc(C2Nc3cccc4cccc(c34)N2)cc1OC	8.3	4.5	65.3*	0.3	13.1
Cc1ccc2nc(N3C(=O)C(O)=C(C(=O)c4cc5ccccc5o4)C3c3cccs3)sc2c1 (stereo not drawn)	32.0*	-11.8	11.6	0.9	7.6
O=[N+]([O-])c1c(NCCO)cc(N2CCC3(CC2)OCCO3)c2nonc12	6.8	-2.7	55.4*	0.4	23.3
NC(=O)C1C2CCC(C2)C1C(N)=O (stereo not drawn)	.	0.1	.	.	.
c1ccc(C2=Nn3c(nnc3-c3ccco3)SC2)cc1	-4.6	7.2	73.1*	0.3	-0.8
O=S(=O)(Nc1cccc(-c2nc3cccnc3s2)c1)c1ccc2c(c1)OCCO2	31.0*	4.2	38.9	0.6	-44.1
Cc1ccc(-c2ccnc(=S)[nH]2)cc1	2.7	-2.7	66.7*	0.3	-1.1
COC(=O)c1cc2ccc(OC)cc2c2cc(OC)c(OC)cc12	.	9.7	.	.	.
S=c1[nH]ncn1/N=C/c1ccccc1	-3.5	3.9	60.3*	0.4	1.2
CC(C)c1ccc(N=Cc2c(O)c3ccccc3oc2=O)cc1	.	3.3	.	.	.
Cc1nc(NCc2ccco2)c2c3c(sc2n1)CCC3	-18.1	-3.5	17.8	0.8	6.8
CC1=CC2C(C3C=CC2(C)C(=O)C3(C)O)C(C)(O)C1=O (stereo not drawn)	.	-3.3	.	.	.
CCc1ccc2nc(N3C(=O)C(O)=C(C(=O)c4ccco4)C3c3cccs3)sc2c1 (stereo not drawn)	13.5	11.2	32.1	0.7	10.1
COc1ccccc1-c1cc(C(=O)N2CCc3ccccc3C2)c2ccccc2n1	41.7*	.	28.4	0.7	0.4
C[C@@H]1O[C@@H](Oc2c(-c3ccc(O)c(O)c3)oc3cc(O)cc(O)c3c2=O)[C@H](O)[C@H](O)[C@H]1O	.	9.8	.	.	.
COc1ccc(C(=O)NNC(=O)OC(C)(C)C)cc1	.	-5.4	.	.	.
CC(C)(C)NS(=O)(=O)c1ccc(NS(=O)(=O)c2ccc(F)cc2)cc1	8.3	3.8	-4.8	1	2.4
CCCCn1c(=O)[nH]c2nc3cc(N)ccc3nc2c1=O	-18.9	17.1	66.6*	0.3	16.8
O=C1CCCC2=C1C(c1ccncc1)c1c(nc(SCc3ccccc3Cl)[nH]c1=O)N2 (stereo not drawn)	7.4	16.4	2.0	1	0.7
CC(=O)OCCCNc1cc(Sc2nc3ccccc3s2)c2nonc2c1[N+](=O)[O-]	-40.0	22.4	62.5*	0.4	-67.5
CC(=O)Nc1ccc(C(=O)Nc2nc(-c3ccccn3)cs2)cc1	34.5*	-0.5	-9.9	1.1	15.4
SMILES	Arbovirus inh	HKDC1 inh	Diaphorase inh	Diaph act CS	G6PDH CS
O=c1/c(=C\c2cc([N+](=O)[O-])cc([N+](=O)[O-])c2O)sc2nc3ccccc3n12	15.2	33.1	50.1*	0.5	-3.4
CCN1CCc2c(sc(NC(=O)c3ccc(S(=O)(=O)N(CC)c4ccccc4)cc3)c2C(N)=O)C1	.	10.2	.	.	.
S=c1nccc(-c2cccs2)[nH]1	-0.5	1.7	53.5*	0.5	-3.5
COc1cc(CNc2ccc3[nH]c(=O)[nH]c3c2)ccc1OCc1ccc(F)cc1	.	14.7	.	.	.
COc1ccc(N(CC(=O)NC2CC3CCC2C3)S(=O)(=O)c2ccccc2)cc1Cl (stereo not drawn)	.	-7.1	.	.	.
Cc1c2ccccc2nc2c(F)c(NCCO)c(F)c(F)c12	1.5	6.2	53.1*	0.5	6.4
O=Cc1cn(-c2ccccc2)nc1-c1cc2cc(O)ccc2oc1=O	33.2*	20.0	13.7	0.9	3.9
COc1ccccc1-c1nnc2n1N=C(c1ccc(O)c(O)c1)CS2	-18.4	-0.6	51.1*	0.5	31.5
Cn1c(/N=C/c2c(O)ccc3ccccc23)nc2ccccc21	6.9	53.7*	77.3*	0.2	11.8
O=C(c1cc(-c2ccccc2O)on1)N1CCc2ccccc2C1	33.5*	-2.0	27.4	0.7	-1.5
CC(C)N=c1scc(-c2ccco2)n1/N=C/c1ccc(O)c(O)c1	-29.7	6.3	59.2*	0.4	14.5
COc1ccc(OC)c(CN2CCN(C(=O)c3cccc(S(=O)(=O)Nc4ccc(F)cc4)c3)CC2)c1	.	9.2	.	.	.
COc1ccccc1Nc1cc(C(=O)N2CCc3ccccc3C2)c2ccccc2n1	12.0	.	19.4	0.8	-1.7
Cc1cccc(CSc2nc(N)c(C#N)c(-c3cccs3)c2C#N)c1	10.7	4.9	18.2	0.8	4.1
CSc1ncccc1C(=O)OCC(=O)NC1CCCCC1	.	-7.5	.	.	.
O=C(Nc1nc(-c2ccco2)cs1)c1ccccc1	62.3*	0.8	27.8	0.7	3.2
O=C1NC(=S)S/C1=C\c1ccc(SCc2ccccc2)o1	-2.0	7.0	35.4	0.6	-13.2
O=C(Nc1ccc(C(=O)N2CCCCC2)cc1)C1CCC1	.	-3.2	.	.	.
O=c1oc2ccccc2c(Nc2ccccc2O)c1[N+](=O)[O-]	-26.7	-7.1	58.5*	0.4	18.8
Cc1oc(-c2ccc(F)cc2)cc1-c1nn2c(-c3ccoc3C)nnc2s1	.	3.4	57.5*	0.4	7.0
COC(=O)/C=C\C(C#N)(C#N)N=Cc1ccc(OC)cc1	.	-1.5	.	.	.
Cc1ccc(CN2CCN(Cc3ccco3)CC2)cc1	.	4.1	.	.	.
N=C1/C(=C/c2cccs2)C(=O)N=C2SN=C(SCc3ccccc3)N12	34.8*	7.6	14.5	0.9	4.3
O=C(NC1=NCCS1)c1ccc(Cl)c(S(=O)(=O)N2CCCC2)c1	32.1*	1.7	-2.6	1	-2.9
Cc1ccc(-c2[nH]c(=S)[nH]c(=O)c2C#N)cc1	1.6	-6.3	78.1*	0.2	9.5
Clc1cccc(-c2cc3nc4c(c(NCc5ccco5)n3n2)CCCC4)c1	33.7*	7.2	26.0	0.7	5.4
Cc1ccc(/C=C/C(=O)c2ccc(N3CCOCC3)cc2)s1	2.6	1.1	-16.7	1.2	1.6
Cc1csc(NS(=O)(=O)c2cccc([N+](=O)[O-])c2)n1	1.4	-6.5	67.3*	0.3	10.5
